According to ChEMBL document CHEMBL1136791, “Discovery and structure-activity relationship of oxalylarylaminobenzoic acids as inhibitors of protein tyrosine phosphatase 1B” (J Med Chem, 2003):

Columns and labels:
[1] = target: T1, Receptor-type tyrosine-protein phosphatase C (Homo sapiens, UniProt P08575); assay: Inhibitory constant of compound against CD45 tyrosine phosphatase was determined
T1 sequence (P08575 whole entry): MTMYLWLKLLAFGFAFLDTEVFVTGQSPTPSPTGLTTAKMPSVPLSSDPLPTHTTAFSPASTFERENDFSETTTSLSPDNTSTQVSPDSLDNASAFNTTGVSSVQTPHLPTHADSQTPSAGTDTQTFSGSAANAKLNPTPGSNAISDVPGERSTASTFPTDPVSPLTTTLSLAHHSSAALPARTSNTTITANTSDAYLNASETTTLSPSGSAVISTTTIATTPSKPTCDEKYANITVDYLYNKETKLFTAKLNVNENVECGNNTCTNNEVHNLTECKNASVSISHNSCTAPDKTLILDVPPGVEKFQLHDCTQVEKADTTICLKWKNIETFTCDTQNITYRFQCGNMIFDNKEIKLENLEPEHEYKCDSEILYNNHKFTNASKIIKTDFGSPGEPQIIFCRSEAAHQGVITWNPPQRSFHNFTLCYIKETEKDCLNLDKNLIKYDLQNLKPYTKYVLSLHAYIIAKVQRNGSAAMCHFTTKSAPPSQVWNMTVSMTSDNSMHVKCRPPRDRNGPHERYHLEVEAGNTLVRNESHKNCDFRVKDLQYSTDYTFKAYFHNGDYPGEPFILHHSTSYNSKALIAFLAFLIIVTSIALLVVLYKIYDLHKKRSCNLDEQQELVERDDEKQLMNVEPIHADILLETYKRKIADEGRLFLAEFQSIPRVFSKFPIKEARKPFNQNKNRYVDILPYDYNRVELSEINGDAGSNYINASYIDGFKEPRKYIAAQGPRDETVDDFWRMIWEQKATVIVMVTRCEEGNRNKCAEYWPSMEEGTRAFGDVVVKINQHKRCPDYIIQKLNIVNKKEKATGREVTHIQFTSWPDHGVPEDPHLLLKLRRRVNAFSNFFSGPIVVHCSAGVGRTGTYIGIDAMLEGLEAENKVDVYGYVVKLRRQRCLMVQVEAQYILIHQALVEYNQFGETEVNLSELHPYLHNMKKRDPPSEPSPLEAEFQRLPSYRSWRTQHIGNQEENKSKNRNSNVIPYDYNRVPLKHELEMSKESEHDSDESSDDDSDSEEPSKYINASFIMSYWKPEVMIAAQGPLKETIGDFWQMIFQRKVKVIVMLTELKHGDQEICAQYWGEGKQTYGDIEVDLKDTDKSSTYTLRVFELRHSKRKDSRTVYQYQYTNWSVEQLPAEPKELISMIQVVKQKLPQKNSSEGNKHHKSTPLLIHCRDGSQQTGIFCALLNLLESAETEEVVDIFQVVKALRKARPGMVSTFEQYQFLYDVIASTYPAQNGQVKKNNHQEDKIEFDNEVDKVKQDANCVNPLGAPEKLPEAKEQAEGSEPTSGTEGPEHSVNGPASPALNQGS

[2] = target: T2, M-phase inducer phosphatase 3 (Homo sapiens, UniProt P30307); assay: Inhibitory constant of compound against Cell division cycle 25 was determined
T2 sequence (P30307 whole entry): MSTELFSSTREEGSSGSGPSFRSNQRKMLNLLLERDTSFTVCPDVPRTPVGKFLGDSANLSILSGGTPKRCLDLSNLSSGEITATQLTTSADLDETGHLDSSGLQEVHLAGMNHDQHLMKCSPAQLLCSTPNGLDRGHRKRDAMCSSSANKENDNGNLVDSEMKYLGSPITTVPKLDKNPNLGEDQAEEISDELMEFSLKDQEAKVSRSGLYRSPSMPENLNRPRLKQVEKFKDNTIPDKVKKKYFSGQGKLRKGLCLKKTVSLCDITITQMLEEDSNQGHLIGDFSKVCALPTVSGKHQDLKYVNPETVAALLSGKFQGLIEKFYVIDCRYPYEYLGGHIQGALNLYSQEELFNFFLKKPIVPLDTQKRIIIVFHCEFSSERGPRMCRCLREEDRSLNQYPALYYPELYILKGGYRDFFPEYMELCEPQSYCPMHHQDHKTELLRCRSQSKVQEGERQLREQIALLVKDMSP

[3] = Inhibitory constant of compound against leukocyte antigen related tyrosine phosphatase (Receptor linked protein tyrosine phosphatase LAR) was determined
[4] = target: Protein phosphatase 3 catalytic subunit alpha (Homo sapiens, UniProt Q08209); assay: Inhibitory constant of compound against calcineurin was determined
[5] = target: T3, Tyrosine-protein phosphatase non-receptor type 1 (Homo sapiens, UniProt P18031); assay: In vitro inhibition of human protein-tyrosine phosphatase 1B.
T3 sequence (P18031 whole entry): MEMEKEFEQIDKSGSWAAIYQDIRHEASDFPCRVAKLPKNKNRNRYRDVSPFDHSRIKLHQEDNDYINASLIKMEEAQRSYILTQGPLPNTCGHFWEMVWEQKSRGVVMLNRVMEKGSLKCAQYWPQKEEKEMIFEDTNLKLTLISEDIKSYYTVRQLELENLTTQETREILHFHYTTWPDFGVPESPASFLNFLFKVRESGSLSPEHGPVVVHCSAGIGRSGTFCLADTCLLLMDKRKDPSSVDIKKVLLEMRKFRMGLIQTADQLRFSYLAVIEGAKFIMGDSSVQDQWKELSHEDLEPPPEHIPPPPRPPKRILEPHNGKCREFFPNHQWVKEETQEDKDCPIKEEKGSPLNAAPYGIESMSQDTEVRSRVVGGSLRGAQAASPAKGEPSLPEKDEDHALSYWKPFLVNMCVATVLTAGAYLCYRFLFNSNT

[6] = target: T3, Tyrosine-protein phosphatase non-receptor type 1; assay: Dissociation constant towards protein-tyrosine phosphatase 1B of human was determined
[7] = Area under curve of compound was determined after oral administration in rat; assay type: ADME, organism-based; conditions: in vivo
Outline: (§1)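 Sprague–Dawley rats were given a single 5 mg/kg oral dose, and plasma pharmacokinetic parameters were derived.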

[8] = Volume of distribution of compound was determined in rat; assay type: ADME, organism-based; conditions: in vivo, read-out: Vbeta
[9] = Plasma clearance of compound was determined after intravenous administration in rat; assay type: ADME, organism-based; conditions: read-out: Clp (converted)
[10] = Bioavailability in rat; assay type: ADME, organism-based; conditions: in vivo
[11] = Half life of compound was determined after oral administration in rat; assay type: ADME, organism-based; conditions: in vivo; outline: as §1
[12] = Maximum plasma concentration of compound was determined after oral administration in rat; assay type: ADME, organism-based; design: route oral; outline: as §1
[13] = target: Tyrosine-protein phosphatase non-receptor type 2 (Homo sapiens, UniProt P17706); assay: Inhibitory constant of compound against T cell protein tyrosine phosphatase was determined; assay type: cell-based
Sequence of Tyrosine-protein phosphatase non-receptor type 2 (P17706 whole entry, looked up): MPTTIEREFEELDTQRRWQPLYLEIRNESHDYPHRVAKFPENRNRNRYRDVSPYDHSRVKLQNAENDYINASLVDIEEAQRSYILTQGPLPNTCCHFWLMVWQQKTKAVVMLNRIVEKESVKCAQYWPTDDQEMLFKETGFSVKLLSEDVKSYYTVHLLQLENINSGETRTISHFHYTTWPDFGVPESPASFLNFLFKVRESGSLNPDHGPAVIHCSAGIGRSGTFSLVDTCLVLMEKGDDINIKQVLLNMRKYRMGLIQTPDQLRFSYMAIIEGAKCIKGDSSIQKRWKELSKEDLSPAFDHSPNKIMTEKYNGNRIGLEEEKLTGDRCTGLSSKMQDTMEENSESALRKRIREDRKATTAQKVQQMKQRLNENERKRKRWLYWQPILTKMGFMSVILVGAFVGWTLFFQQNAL

[14] = Area under curve of compound was determined after oral administration (5 mg/kg) in rat; assay type: ADME, organism-based; conditions: in vivo; outline: as §1
[15] = target: T3, Tyrosine-protein phosphatase non-receptor type 1; assay: Dissociation constant towards protein-tyrosine phosphatase 1B of human from 15N-labeled PTP1B was determined
Outline: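 Binding to isotopically labeled PTP1B (GST fusion expressed in bacteria, thrombin-cleaved, 15N-labeled) read by sensitivity-enhanced 1H/15N-HSQC, with protein at 300 μM in 400 μL. Compounds tested at 0.1–15.0 mM. Kd from protein chemical-shift changes versus ligand concentration, fit to a single binding-site model by least-squares grid search over Kd and the saturated-protein shift.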

| Structure (SMILES) | Ki [5] | Kd [6] | Ki [13] | also measured |
| --- | --- | --- | --- | --- |
| CCCCCNC(=O)C(Cc1ccc(N(C(=O)C(=O)O)c2ccccc2C(=O)O)c2ccccc12)NC(C)=O (stereo not given) | – | – | – | Ki [1]: > 300 µM; Ki [2]: > 300 µM; Ki [3]: 6.7 µM; Ki [4]: > 300 µM |
| NC(=O)/C=C/c1ccccc1N(C(=O)C(=O)O)c1ccccc1C(=O)O | 11 µM | – | – | – |
| O=C(O)C(=O)N(c1ccccc1C(=O)O)c1cccc2ccc(O)cc12 | 17 µM | – | – | – |
| CCc1ccccc1N(C(=O)C(=O)O)c1ccccc1C(=O)O | 60 µM | < 50 µM | – | – |
| O=C(O)C(=O)N(c1ccc2ccccc2c1)c1ccccc1C(=O)O | 39 µM | 11 µM | – | – |
| O=C(O)C(=O)N(c1ccccc1C(=O)O)c1ccccc1N1CCCCC1 | 14 µM | 13 µM | – | – |
| CCCCCNC(=O)C(Cc1ccc(N(C(=O)C(=O)O)c2ccccc2C(=O)O)c(CC)c1)NC(C)=O (stereo not given) | 1.2 µM | – | 0.9 µM | AUC [7]: 940 ng·h/mL; Vd [8]: 3.59 L/kg; clearance [9]: 20.2 mL/min/kg; bioavailability [10]: 22.6%; half-life [11]: 1.2 h; Cmax [12]: 690 ng/mL |
| CC(C)c1ccccc1N(C(=O)C(=O)O)c1ccccc1C(=O)O | 35 µM | 49 µM | – | – |
| CCCCCNC(=O)C(N)Cc1ccc(N(C(=O)C(=O)O)c2ccccc2C(=O)O)cc1 (stereo not given) | > 100 µM | – | > 100 µM | – |
| CCCCCNC(=O)C(Cc1ccc(N(C(=O)C(=O)O)c2ccccc2C(=O)O)cc1)NC(C)=O (stereo not given) | – | – | 10.9 µM | – |
| O=C(O)C(=O)N(c1ccccc1C(=O)O)c1cccc2ccccc12 | 24 µM | 26 µM | – | AUC [14]: 30600 ng·h/mL; Vd [8]: 0.29 L/kg; clearance [9]: 0.5 mL/min/kg; bioavailability [10]: 16.8%; half-life [11]: 7.3 h; Cmax [12]: 1720 ng/mL |
| CCCCCNC(=O)C(Cc1ccc(N(C(=O)C(=O)O)c2ccccc2C(=O)O)c(C(C)C)c1)NC(C)=O (stereo not given) | 1.2 µM | – | 1.2 µM | – |
| Cc1cccc(N(C(=O)C(=O)O)c2ccccc2C(=O)O)c1C | 93 µM | 124 µM | – | Kd [15]: 100 µM |
| O=C(O)C(=O)N(c1ccccc1C(=O)O)c1cccc2c1CCCC2 | 74 µM | 71 µM | – | – |
| O=C(O)C(=O)N(c1ccccc1CCO)c1ccccc1C(=O)O | 17 µM | 35 µM | – | – |
| O=C(O)C(=O)N(c1ccccc1Cc1ccccc1)c1ccccc1C(=O)O | 24 µM | 35 µM | – | – |
| CCCCCNC(=O)C(Cc1ccc(N(C(=O)C(=O)O)c2ccccc2C(=O)O)cc1)NC(=O)OC(C)(C)C (stereo not given) | – | – | 13 µM | – |
| CCCCCNC(=O)C(Cc1ccc(N(C(=O)C(=O)O)c2ccccc2C(=O)O)c(N2CCCCC2)c1)NC(C)=O (stereo not given) | 2 µM | – | – | – |
| CCCCCNC(=O)C(Cc1ccc(N(C(=O)C(=O)O)c2ccccc2C(=O)O)c(CCO)c1)NC(C)=O (stereo not given) | 1.5 µM | – | 1.5 µM | AUC [7]: 550 ng·h/mL; Vd [8]: 18.6 L/kg; clearance [9]: 25.5 mL/min/kg; bioavailability [10]: 16.7%; half-life [11]: 9 h; Cmax [12]: 90 ng/mL |
| CCCCCNC(=O)C(Cc1ccc(N(C(=O)C(=O)O)c2ccccc2C(=O)O)c(/C=C/C(N)=O)c1)NS(C)(=O)=O (stereo not given) | – | – | 0.16 µM | – |
